# Test results as given in ChEMBL document CHEMBL4715736, “Identification of anticancer agents based on the thieno[2,3-b]pyridine and 1H-pyrazole molecular scaffolds” (2016).
# Tests used:
# Format in all cases: functional
# [1] = tested on: KM12; assay: Growth inhibition of human KM12 cells incubated for 48 hrs by sulforhodamine B assay
# Procedure, shortened: (§1)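 NCI60 panel at the NCI Developmental Therapeutics Program. Only compounds active in the 10 µM screen went to dose-response testing. GI50, the concentration giving 50% of maximal inhibition of proliferation, and TGI, the concentration giving total growth inhibition, were derived from the dose-response curves.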
# [2] = tested on: OVCAR-8; assay: Growth inhibition of human OVCAR-8 cells assessed as cell growth at 100 uM incubated for 48 hrs by sulforhodamine B assay relative to control; conditions: read-out: Activity
# [3] = tested on: RXF 393; assay: Growth inhibition of human RXF 393 cells incubated for 48 hrs by sulforhodamine B assay; conditions: for CC50: read-out: LC50 (the source's name)
# Procedure, shortened: (§2)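 NCI DTP 60-line human tumour panel. Dose-response curves were run only for ligands active in the initial 10 µM screen. GI50 (concentration giving 50% of maximal inhibition of proliferation) and TGI (concentration giving total growth inhibition) were derived from these curves.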
# [4] = tested on: Hs-578T; assay: Growth inhibition of human Hs-578T cells assessed as cell growth at 100 uM incubated for 48 hrs by sulforhodamine B assay relative to control; conditions: read-out: Activity
# [5] = tested on: HT-29; assay: Growth inhibition of human HT-29 cells incubated for 48 hrs by sulforhodamine B assay; procedure, shortened: as §1
# [6] = tested on: K562; assay: Growth inhibition of human K562 cells assessed as cell growth at 100 uM incubated for 48 hrs by sulforhodamine B assay relative to control; conditions: read-out: Activity
# [7] = tested on: HCT-15; assay: Growth inhibition of human HCT-15 cells assessed as cell growth at 1 uM incubated for 48 hrs by sulforhodamine B assay relative to control; conditions: read-out: Activity
# [8] = tested on: CCRF-CEM; assay: Growth inhibition of human CCRF-CEM cells assessed as cell growth at 1 uM incubated for 48 hrs by sulforhodamine B assay relative to control; conditions: read-out: Activity
# Procedure, shortened: (§3)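 NCI Developmental Therapeutics Program NCI60 panel. Compounds that were active in the 10 µM one-dose screen went on to dose–response testing. Growth at each concentration is expressed relative to untreated control (100%). GI50 (concentration giving 50% of maximal inhibition of proliferation) and TGI (concentration giving total growth inhibition) were derived from the curves.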
# [9] = tested on: SNB-19; assay: Growth inhibition of human SNB-19 cells assessed as cell growth at 0.1 uM incubated for 48 hrs by sulforhodamine B assay relative to control; conditions: read-out: Activity
# [10] = tested on: SNB-75; assay: Growth inhibition of human SNB-75 cells incubated for 48 hrs by sulforhodamine B assay; procedure, shortened: as §2
# [11] = tested on: HOP-62; assay: Growth inhibition of human HOP-62 cells assessed as cell growth at 0.1 uM incubated for 48 hrs by sulforhodamine B assay relative to control; conditions: read-out: Activity
# [12] = tested on: SNB-75; assay: Growth inhibition of human SNB-75 cells assessed as cell growth at 0.01 uM incubated for 48 hrs by sulforhodamine B assay relative to control; conditions: read-out: Activity
# [13] = tested on: A498; assay: Growth inhibition of human A498 cells assessed as cell growth at 100 uM incubated for 48 hrs by sulforhodamine B assay relative to control; conditions: read-out: Activity; procedure, shortened: as §3
# [14] = tested on: SNB-75; assay: Growth inhibition of human SNB-75 cells assessed as cell growth at 100 uM incubated for 48 hrs by sulforhodamine B assay relative to control; conditions: read-out: Activity
# [15] = tested on: SK-MEL-5; assay: Growth inhibition of human SK-MEL-5 cells assessed as cell growth at 0.1 uM incubated for 48 hrs by sulforhodamine B assay relative to control; conditions: read-out: Activity
# [16] = tested on: NCI-H460; assay: Growth inhibition of human NCI-H460 cells incubated for 48 hrs by sulforhodamine B assay; procedure, shortened: as §1
# [17] = tested on: KM12; assay: Growth inhibition of human KM12 cells assessed as cell growth at 100 uM incubated for 48 hrs by sulforhodamine B assay relative to control; conditions: read-out: Activity
# [18] = tested on: SK-MEL-2; assay: Growth inhibition of human SK-MEL-2 cells assessed as cell growth at 1 uM incubated for 48 hrs by sulforhodamine B assay relative to control; conditions: read-out: Activity
# [19] = tested on: NCI-H522; assay: Growth inhibition of human NCI-H522 cells incubated for 48 hrs by sulforhodamine B assay; procedure, shortened: as §1
# [20] = tested on: HOP-92; assay: Growth inhibition of human HOP-92 cells incubated for 48 hrs by sulforhodamine B assay; procedure, shortened: as §1
# [21] = tested on: UO-31; assay: Growth inhibition of human UO-31 cells assessed as cell growth at 1 uM incubated for 48 hrs by sulforhodamine B assay relative to control; conditions: read-out: Activity
# [22] = tested on: ACHN; assay: Growth inhibition of human ACHN cells assessed as cell growth at 1 uM incubated for 48 hrs by sulforhodamine B assay relative to control; conditions: read-out: Activity
# [23] = tested on: DU-145; assay: Growth inhibition of human DU-145 cells assessed as cell growth at 100 uM incubated for 48 hrs by sulforhodamine B assay relative to control; conditions: read-out: Activity; procedure, shortened: as §3
# [24] = tested on: COLO 205; assay: Growth inhibition of human COLO 205 cells incubated for 48 hrs by sulforhodamine B assay; procedure, shortened: as §3
# [25] = tested on: NCI-H226; assay: Growth inhibition of human NCI-H226 cells assessed as cell growth at 0.01 uM incubated for 48 hrs by sulforhodamine B assay relative to control; conditions: read-out: Activity
# [26] = tested on: SNB-75; assay: Growth inhibition of human SNB-75 cells assessed as cell growth at 1 uM incubated for 48 hrs by sulforhodamine B assay relative to control; conditions: read-out: Activity
# [27] = tested on: OVCAR-5; assay: Growth inhibition of human OVCAR-5 cells assessed as cell growth at 100 uM incubated for 48 hrs by sulforhodamine B assay relative to control; conditions: read-out: Activity
# [28] = tested on: CCRF-CEM; assay: Growth inhibition of human CCRF-CEM cells assessed as cell growth at 100 uM incubated for 48 hrs by sulforhodamine B assay relative to control; conditions: read-out: Activity; procedure, shortened: as §3
# [29] = tested on: HT-29; assay: Growth inhibition of human HT-29 cells assessed as cell growth at 0.01 uM incubated for 48 hrs by sulforhodamine B assay relative to control; conditions: read-out: Activity
# [30] = tested on: NCI-H226; assay: Growth inhibition of human NCI-H226 cells assessed as cell growth at 0.1 uM incubated for 48 hrs by sulforhodamine B assay relative to control; conditions: read-out: Activity
# [31] = tested on: SR; assay: Growth inhibition of human SR cells assessed as cell growth at 0.1 uM incubated for 48 hrs by sulforhodamine B assay relative to control; conditions: read-out: Activity
# [32] = tested on: MDA-MB-231; assay: Growth inhibition of human MDA-MB-231 cells incubated for 48 hrs by sulforhodamine B assay; conditions: for CC50: read-out: LC50 (the source's name); procedure, shortened: as §1
# [33] = tested on: UACC-62; assay: Growth inhibition of human UACC-62 cells assessed as cell growth at 100 uM incubated for 48 hrs by sulforhodamine B assay relative to control; conditions: read-out: Activity
# [34] = tested on: UACC-62; assay: Growth inhibition of human UACC-62 cells incubated for 48 hrs by sulforhodamine B assay; procedure, shortened: as §2
# [35] = tested on: PC-3; assay: Growth inhibition of human PC-3 cells assessed as cell growth at 0.01 uM incubated for 48 hrs by sulforhodamine B assay relative to control; conditions: read-out: Activity
smiles,measurement,setting,value
Cc1ccc(NC(=O)c2sc3nc4c(cc3c2N)C(=O)CCC4)cc1C,GI50,[1],0.479 µM
same,LC50,[1],> 100 µM
same,TGI,[1],> 100 µM
same,growth at 100 µM,[2],11%
same,GI50,[3],0.222 µM
same,CC50,[3],> 100 µM
same,growth at 100 µM,[4],17%
same,GI50,[5],0.399 µM
same,LC50,[5],> 100 µM
same,TGI,[5],≥ 100 µM
same,growth at 100 µM,[6],-4%
same,growth at 1 µM,[7],32%
same,growth at 1 µM,[8],7%
same,growth at 0.1 µM,[9],88%
same,GI50,[10],0.183 µM
same,LC50,[10],> 100 µM
same,TGI,[10],> 100 µM
same,growth at 0.1 µM,[11],86%
same,growth at 0.01 µM,[12],78%
same,growth at 100 µM,[13],-17%
same,growth at 100 µM,[14],10%
same,growth at 0.1 µM,[15],90%
same,GI50,[16],0.374 µM
same,LC50,[16],> 100 µM
same,TGI,[16],≥ 100 µM
same,growth at 100 µM,[17],9%
same,growth at 1 µM,[18],22%
same,GI50,[19],0.256 µM
same,LC50,[19],> 100 µM
same,TGI,[19],20 µM
same,LC50 (concentration killing 50% of the starting cells),[20],> 100 µM
same,TGI,[20],> 100 µM
same,growth at 1 µM,[21],42%
same,growth at 1 µM,[22],46%
same,growth at 100 µM,[23],14%
same,GI50,[24],0.272 µM
same,LC50 (concentration killing 50% of cells),[24],≥ 100 µM
same,TGI,[24],11.4 µM
same,growth at 0.01 µM,[25],90%
same,growth at 1 µM,[26],-7%
same,growth at 100 µM,[27],31%
same,growth at 100 µM,[28],10%
same,growth at 0.01 µM,[29],106%
same,growth at 0.1 µM,[30],88%
same,growth at 0.1 µM,[31],108%
same,GI50,[32],1.51 µM
same,TGI,[32],> 100 µM
same,CC50,[32],> 100 µM
CN1CCc2nc3sc(C(N)=O)c(N)c3c(-c3cccs3)c2C1,growth at 100 µM,[33],-55%
same,GI50,[34],2.38 µM
same,LC50,[34],72.2 µM
same,TGI,[34],6.56 µM
same,GI50,[1],2.7 µM
same,LC50,[1],> 100 µM
same,TGI,[1],> 100 µM
same,growth at 100 µM,[2],5%
same,GI50,[3],1.11 µM
same,TGI,[3],3.63 µM
same,CC50,[3],> 100 µM
same,growth at 100 µM,[4],-13%
same,growth at 0.01 µM,[35],105%
same,GI50,[5],3.11 µM
same,LC50,[5],> 100 µM
same,TGI,[5],70.9 µM
same,growth at 100 µM,[6],2%
same,growth at 1 µM,[7],93%
same,growth at 1 µM,[8],104%
same,growth at 0.1 µM,[9],103%
same,GI50,[10],2.81 µM
same,LC50,[10],> 100 µM
same,TGI,[10],8.03 µM
same,growth at 0.1 µM,[11],104%
same,growth at 0.01 µM,[12],95%
same,growth at 100 µM,[13],-23%
same,growth at 100 µM,[14],-40%
same,growth at 0.1 µM,[15],91%
same,GI50,[16],3.71 µM
same,LC50,[16],> 100 µM
same,TGI,[16],> 100 µM
same,growth at 100 µM,[17],2%
same,growth at 1 µM,[18],108%
same,GI50,[19],2.91 µM
same,LC50,[19],> 100 µM
same,TGI,[19],17.8 µM
same,GI50,[20],3.16 µM
same,LC50 (concentration killing 50% of the starting cells),[20],> 100 µM
same,TGI,[20],9.16 µM
same,growth at 1 µM,[21],95%
same,growth at 100 µM,[23],-1%
same,GI50,[24],1.43 µM
same,LC50 (concentration killing 50% of cells),[24],9.35 µM
same,TGI,[24],3.66 µM
same,growth at 0.01 µM,[25],93%
same,growth at 1 µM,[26],99%
same,growth at 100 µM,[28],7%
same,growth at 0.01 µM,[29],106%
same,growth at 0.1 µM,[30],89%
same,growth at 0.1 µM,[31],96%
same,GI50,[32],4.77 µM
same,TGI,[32],> 100 µM
same,CC50,[32],> 100 µM
